Key:
[1] = test system: highly purified human NKs; experiment: IL-1β secretion assay; type: cell-based; conditions: for Interleukin 1 beta secreted: NK
Summary of the method: (§1)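 NK cells, MD-PBMCs, PBMCs or granulocytes (1.5 million/mL) or PBMC+granulocytes (0.75 million/mL each), per donor, exposed 24 h, 48 h or 6 days to 0.05–5 μM test compound diluted from DMSO stock, with DMSO controls. Supernatants kept at −70 °C. IL-1β by sandwich ELISA: HRP detection antibody, acid-stopped substrate, A450 against standards. Detection limit 3 pg/mL; triplicates; ANOVA then t test versus control, p<0.05.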

NK cells = experiment: Cell viability, trypan blue exclusion; type: cell-based, human
PBMCs plus Granulocytes = experiment: IL-1β secretion assay; type: cell-based, human; conditions: PBMCs plus Granulocytes
Summary of the method: as §1

SMILES: CCC[CH2][Sn][CH2]CCC [DBT, Dibutyltin]
- average of the maximum fold increase in IL-β secretion ([1]; NK cells, 24 h, across donors): 3.5 fold
- fold increase in IL-1β secretion ([1]; NK cells, donor KB169, 0.05 μM (50 nM) DBT): 7.9 fold
- fold increase in IL-1β secretion ([1]; NK cells, donor KB169, 0.1 μM (100 nM) DBT): 6.0 fold
- Interleukin 1 beta secreted ([1]; donor KB130, 24 h, 0.05 μM DBT): 386 ± 41 pg/mL
- Interleukin 1 beta secreted ([1]; donor KB130, 24 h, 0.1 μM DBT): 116 ± 27 pg/mL
- Interleukin 1 beta secreted ([1]; donor KB130, 24 h, 0.25 μM DBT): 17 ± 20 pg/mL
- Interleukin 1 beta secreted ([1]; donor KB130, 48 h, 0.05 μM DBT): 1372 ± 481 pg/mL
- Interleukin 1 beta secreted ([1]; donor KB130, 48 h, 0.1 μM DBT): 298 ± 65 pg/mL
- Interleukin 1 beta secreted ([1]; donor KB130, 48 h, 0.25 μM DBT): 139 ± 46 pg/mL
- Interleukin 1 beta secreted ([1]; donor KB130, 6 day, 0.05 μM DBT): 782 ± 35 pg/mL
- Interleukin 1 beta secreted ([1]; donor KB130, 6 day, 0.1 μM DBT): 550 ± 21 pg/mL
- Interleukin 1 beta secreted ([1]; donor KB130, 6 day, 0.25 μM DBT): 142 ± 27 pg/mL
- Interleukin 1 beta secreted ([1]; donor KB130, 6 day, 0.5 μM DBT): 46 ± 53 pg/mL
- Interleukin 1 beta secreted ([1]; donor KB155, 24 h, 0.05 μM DBT): 2965 ± 1004 pg/mL
- Interleukin 1 beta secreted ([1]; donor KB155, 24 h, 0.1 μM DBT): 2771 ± 70 pg/mL
- Interleukin 1 beta secreted ([1]; donor KB155, 24 h, 0.25 μM DBT): 779 ± 25 pg/mL
- Interleukin 1 beta secreted ([1]; donor KB155, 24 h, 0.5 μM DBT): 28 ± 23 pg/mL
- Interleukin 1 beta secreted ([1]; donor KB155, 48 h, 0.05 μM DBT): 5235 ± 531 pg/mL
- Interleukin 1 beta secreted ([1]; donor KB155, 48 h, 0.1 μM DBT): 4588 ± 130 pg/mL
- Interleukin 1 beta secreted ([1]; donor KB155, 48 h, 0.25 μM DBT): 1598 ± 450 pg/mL
- Interleukin 1 beta secreted ([1]; donor KB155, 48 h, 0.5 μM DBT): 130 ± 39 pg/mL
- Interleukin 1 beta secreted ([1]; donor KB155, 6 day, 0.05 μM DBT): 1625 ± 164 pg/mL
- Interleukin 1 beta secreted ([1]; donor KB155, 6 day, 0.1 μM DBT): 1572 ± 245 pg/mL
- Interleukin 1 beta secreted ([1]; donor KB155, 6 day, 0.25 μM DBT): 960 ± 152 pg/mL
- Interleukin 1 beta secreted ([1]; donor KB155, 6 day, 0.5 μM DBT): 138 ± 43 pg/mL
- Interleukin 1 beta secreted ([1]; donor KB169, 24 h, 0.05 μM DBT): 1551 ± 25 pg/mL
- Interleukin 1 beta secreted ([1]; donor KB169, 24 h, 0.1 μM DBT): 1173 ± 69 pg/mL
- Interleukin 1 beta secreted ([1]; donor KB169, 24 h, 0.25 μM DBT): 796 ± 137 pg/mL
- Interleukin 1 beta secreted ([1]; donor KB169, 24 h, 0.5 μM DBT): 114 ± 21 pg/mL
- Interleukin 1 beta secreted ([1]; donor KB169, 48 h, 0.05 μM DBT): 341 ± 10 pg/mL
- Interleukin 1 beta secreted ([1]; donor KB169, 48 h, 0.1 μM DBT): 367 ± 53 pg/mL
- Interleukin 1 beta secreted ([1]; donor KB169, 48 h, 0.25 μM DBT): 262 ± 14 pg/mL
- Interleukin 1 beta secreted ([1]; donor KB169, 6 day, 0.05 μM DBT): 453 ± 91 pg/mL
- Interleukin 1 beta secreted ([1]; donor KB169, 6 day, 0.1 μM DBT): 602 ± 257 pg/mL
- Interleukin 1 beta secreted ([1]; donor KB169, 6 day, 0.25 μM DBT): 511 ± 227 pg/mL
- Interleukin 1 beta secreted ([1]; donor KB169, 6 day, 0.5 μM DBT): 157 ± 61 pg/mL
- Percent Viable Cells (NK cells; 24 h, 0.05 μM DBT): 97±3%
- Percent Viable Cells (NK cells; 24 h, 0.1 μM DBT): 98±2%
- Percent Viable Cells (NK cells; 24 h, 0.25 μM DBT): 98±1%
- Percent Viable Cells (NK cells; 24 h, 0.5 μM DBT): 95±4%
- Percent Viable Cells (NK cells; 24 h, 1 μM DBT): 92±5%
- Percent Viable Cells (NK cells; 24 h, 2.5 μM DBT): 88±1%
- Percent Viable Cells (NK cells; 24 h, 5 μM DBT): 80±7%
- average decrease in viability (NK cells; 24 h, 5 μM DBT): 13%
- effect on viability compared to the control (NK cells; 24 h, 0.05–1 μM DBT): no effect
- decrease in NK cell viability (NK cells; 24 h, 2.5 and 5 μM DBT): about 10%
- Percent Viable Cells (NK cells; 48 h, 0.05 μM DBT): 97±0%
- Percent Viable Cells (NK cells; 48 h, 0.1 μM DBT): 96±1%
- Percent Viable Cells (NK cells; 48 h, 0.25 μM DBT): 93±0 %
- Percent Viable Cells (NK cells; 48 h, 0.5 μM DBT): 90±1 %
- Percent Viable Cells (NK cells; 48 h, 1 μM DBT): 79±12%
- Percent Viable Cells (NK cells; 48 h, 2.5 μM DBT): 61±6 %
- Percent Viable Cells (NK cells; 48 h, 5 μM DBT): 64±8 %
- reductions in viability (NK cells; 48 h, 2.5 and 5 μM DBT): around 35%
- Percent Viable Cells (NK cells; 6 day, 0.05 μM DBT): 75±8%
- Percent Viable Cells (NK cells; 6 day, 0.1 μM DBT): 78±7%
- Percent Viable Cells (NK cells; 6 day, 0.25 μM DBT): 74±9%
- Percent Viable Cells (NK cells; 6 day, 0.5 μM DBT): 68±9%
- Percent Viable Cells (NK cells; 6 day, 1 μM DBT): 69±3%
- Percent Viable Cells (NK cells; 6 day, 2.5 μM DBT): 58±7%
- Percent Viable Cells (NK cells; 6 day, 5 μM DBT): 49±19%
- change in viability compared to the control (NK cells; 6 days, 0.05–1 μM DBT): no change
- Interleukin 1 beta secreted (PBMCs plus Granulocytes; donor F148, 24 h, 0.05 μM DBT): 4217 ± 397 pg/mL
- Interleukin 1 beta secreted (PBMCs plus Granulocytes; donor F148, 24 h, 0.1 μM DBT): 3060 ± 191 pg/mL
- Interleukin 1 beta secreted (PBMCs plus Granulocytes; donor F148, 24 h, 0.25 μM DBT): 3344 ± 212 pg/mL
- Interleukin 1 beta secreted (PBMCs plus Granulocytes; donor F148, 24 h, 0.5 μM DBT): 7275 ± 2061 pg/mL
- Interleukin 1 beta secreted (PBMCs plus Granulocytes; donor F148, 24 h, 1 μM DBT): 2011 ± 148 pg/mL
- Interleukin 1 beta secreted (PBMCs plus Granulocytes; donor F148, 24 h, 2.5 μM DBT): 736 ± 552 pg/mL
- Interleukin 1 beta secreted (PBMCs plus Granulocytes; donor F148, 24 h, 5 μM DBT): 197 ± 78 pg/mL
- Interleukin 1 beta secreted (PBMCs plus Granulocytes; donor F148, 48 h, 0.05 μM DBT): 646 ± 25 pg/mL
- Interleukin 1 beta secreted (PBMCs plus Granulocytes; donor F148, 48 h, 0.1 μM DBT): 864 ± 11 pg/mL
- Interleukin 1 beta secreted (PBMCs plus Granulocytes; donor F148, 48 h, 0.25 μM DBT): 1017 ± 76 pg/mL
- Interleukin 1 beta secreted (PBMCs plus Granulocytes; donor F148, 48 h, 0.5 μM DBT): 1191 ± 200 pg/mL
- Interleukin 1 beta secreted (PBMCs plus Granulocytes; donor F148, 48 h, 1 μM DBT): 491 ± 26 pg/mL
- Interleukin 1 beta secreted (PBMCs plus Granulocytes; donor F148, 6 day, 0.5 μM DBT): 3 ± 1 pg/mL
- Interleukin 1 beta secreted (PBMCs plus Granulocytes; donor F154, 24 h, 0.05 μM DBT): 1364 ± 181 pg/mL
- Interleukin 1 beta secreted (PBMCs plus Granulocytes; donor F154, 24 h, 0.1 μM DBT): 1059 ± 141 pg/mL
- Interleukin 1 beta secreted (PBMCs plus Granulocytes; donor F154, 24 h, 0.25 μM DBT): 835 ± 38 pg/mL
- Interleukin 1 beta secreted (PBMCs plus Granulocytes; donor F154, 24 h, 0.5 μM DBT): 538 ± 33 pg/mL
- Interleukin 1 beta secreted (PBMCs plus Granulocytes; donor F154, 24 h, 1 μM DBT): 386 ± 157 pg/mL

— paper PMC5114172 (Journal of applied toxicology : JAT, 2016)
